Laboratory results reported in ChEMBL document CHEMBL3808325, “Discovery and Optimization of Macrocyclic Quinoxaline-pyrrolo-dihydropiperidinones as Potent Pim-1/2 Kinase Inhibitors” (ACS Med Chem Lett, 2016).
pIC50: −log10 of the molar value. In brackets after ≈: the same amount, converted by molar mass.

Columns and labels:
[1] = target: Serine/threonine-protein kinase pim-2 (Homo sapiens, UniProt Q9P1W9); assay: Inhibition of human full-length Pim2 expressed in Escherichia coli assessed as phosphorylation of biotinylated BAD peptide at Ser 112 preincubated for 30 mins followed by substrate addition measured after 1 hr by HTRF assay
Summary of the method: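 Cell-free kinase assay using recombinant Pim-1 or Pim-2. Read-out is phosphorylation of a short BAD peptide sequence spanning Ser-112.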

[2] = target: Serine/threonine-protein kinase PIM (Homo sapiens, UniProt P11309+Q9P1W9+Q86V86); assay: Inhibition of Pim1/2 in human KMS-12-BM cells assessed as phosphorylation of full-length BAD protein at Ser-112 incubated for 110 mins by flow cytometric analysis in presence of 20% FBS; assay type: cell-based
Summary of the method: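 Cell assay in KMS-12-BM, a multiple myeloma line with relatively high endogenous Pim-1/2. Pim-dependent phosphorylation of full-length endogenous BAD at Ser-112 measured.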

[3] = target: Serine/threonine-protein kinase pim-1 (Homo sapiens, UniProt P11309); assay: Inhibition of human full-length Pim1 expressed in Escherichia coli assessed as phosphorylation of biotinylated BAD peptide at Ser-112 preincubated for 30 mins followed by substrate addition measured after 1 hr by HTRF assay
[4] = Equilibrium solubility of compound in PBS by HPLC analysis; assay type: physicochemical
[5] = Protein binding in rat assessed as as fraction unbound at 5 uM by rapid equilibrium dialysis method; assay type: ADME; settings: plasma
[6] = Clearance in Sprague-Dawley rat at 1 mg/kg, iv; assay type: ADME, organism-based; settings: in vivo
Summary of the method: (§1)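 Pharmacokinetics in male Sprague–Dawley rats. Clearance also expressed as a percentage of liver blood flow. Oral bioavailability determined.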

[7] = Drug metabolism in human liver microsomes assessed as compound turnover at 1 uM incubated for 30 mins; assay type: ADME; settings: read-out: Drug metabolism
[8] = Half life in Sprague-Dawley rat at 1 mg/kg, iv; assay type: ADME, organism-based; settings: in vivo; summary of the method: as §1
[9] = Drug metabolism in rat liver microsomes assessed as compound turnover at 1 uM incubated for 30 mins; assay type: ADME; settings: read-out: Drug metabolism
[10] = Apparent permeability in pig LLC-PK1 cells at 5 uM; assay type: ADME, cell-based, Sus scrofa
[11] = Oral bioavailability in Sprague-Dawley rat at 5 mg/kg; assay type: ADME, organism-based; settings: in vivo; summary of the method: as §1
[12] = Volume of distribution at steady state in Sprague-Dawley rat at 1 mg/kg, iv; assay type: ADME, organism-based; settings: in vivo, read-out: Vdss; summary of the method: as §1
[13] = Volume of distribution at steady state in Sprague-Dawley rat at 2 mg/kg, iv; assay type: ADME, organism-based; settings: in vivo, read-out: Vdss; summary of the method: as §1
[14] = Half life in Sprague-Dawley rat at 2 mg/kg, iv; assay type: ADME, organism-based; settings: in vivo; summary of the method: as §1
[15] = Clearance in Sprague-Dawley rat at 2 mg/kg, iv; assay type: ADME, organism-based; settings: in vivo; summary of the method: as §1

Serine/threonine-protein kinase pim-2, sequence (Q9P1W9 whole entry): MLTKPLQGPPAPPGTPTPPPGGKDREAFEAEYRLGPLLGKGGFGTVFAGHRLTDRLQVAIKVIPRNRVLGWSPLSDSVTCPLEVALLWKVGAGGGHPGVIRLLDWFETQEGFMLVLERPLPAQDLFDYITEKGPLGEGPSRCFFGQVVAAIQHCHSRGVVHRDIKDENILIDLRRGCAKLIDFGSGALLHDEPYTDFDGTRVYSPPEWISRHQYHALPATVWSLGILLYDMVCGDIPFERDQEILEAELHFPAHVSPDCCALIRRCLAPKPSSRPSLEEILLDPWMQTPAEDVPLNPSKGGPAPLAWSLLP
Serine/threonine-protein kinase pim-1, sequence (P11309 whole entry): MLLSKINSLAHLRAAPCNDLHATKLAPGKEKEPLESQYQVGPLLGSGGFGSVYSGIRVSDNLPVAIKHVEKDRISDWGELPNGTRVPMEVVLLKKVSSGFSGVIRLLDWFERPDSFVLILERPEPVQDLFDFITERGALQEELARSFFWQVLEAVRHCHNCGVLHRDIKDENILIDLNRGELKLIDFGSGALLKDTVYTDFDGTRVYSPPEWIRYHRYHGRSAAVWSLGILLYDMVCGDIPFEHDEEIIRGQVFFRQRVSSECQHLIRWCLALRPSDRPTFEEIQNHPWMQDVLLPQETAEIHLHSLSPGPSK

Compound | pIC50 [1] | IC50 [2] | pIC50 [3] | solubility thermodynamic [4] | further results
Cc1nc2cccc3c2nc1NCCCC[C@@H]1CNC(=O)c2cc-3[nH]c21 | 9.70 | 100 nM | 9.40 |  | 
Cc1nc2cccc3c2nc1N[C@H](C)/C=C/C[C@H]1CNC(=O)c2cc-3[nH]c21 | 10.30 | 20 nM | 9.52 | < 5 µM | 
Cc1nc2cccc(-c3cc4c([nH]3)CCNC4=O)c2nc1Nc1ccccc1 | 8.70 | 184 nM | 8.52 |  | 
C/C1=C\C[C@H]2CNC(=O)c3cc([nH]c32)-c2cccc3nc(C)c(nc23)NC1 | 10.10 | 16 nM | 10.00 | 27 µM (≈ 9.7 µg/mL) | fraction unbound at 5 µM [5]: 0.0071; clearance [6]: 40 mL/min/kg; metabolised at 0.5 h, 1 µM [7]: 45%; half-life [8]: 2.8 h; metabolised at 0.5 h, 1 µM [9]: 45%; Papp at 5 µM [10]: 33 ×10⁻⁶ cm/s; bioavailability [11]: 35%; Vd [12]: 3.1 L/kg
Cc1nc2cccc3c2nc1N[C@@H](C)CCC[C@H]1CNC(=O)c2cc-3[nH]c21 | 9.40 | 40 nM | 9.00 | < 5 µM | 
Cc1nc2cccc3c2nc1N[C@H](C)CCC[C@H]1CNC(=O)c2cc-3[nH]c21 | 9.70 | 37 nM | 10.00 | < 5 µM | 
Cc1nc2cccc3c2nc1NC/C=C\C[C@@H]1CNC(=O)c2cc-3[nH]c21 | 9.00 | 370 nM | 8.70 |  | 
Cc1nc2cccc3c2nc1N[C@@H](C)/C=C/C[C@H]1CNC(=O)c2cc-3[nH]c21 | 9.52 | 26 nM | 9.22 | < 5 µM | 
Cc1nc2cccc3c2nc1NC[C@@H](C)CC[C@H]1CNC(=O)c2cc-3[nH]c21 | 9.52 | 37 nM | 9.52 | < 5 µM | 
CCCCNc1nc2c(-c3cc4c([nH]3)CCNC4=O)cccc2nc1C | 8.70 |  | 8.52 |  | 
Cc1nc2cccc3c2nc1NCCCC[C@H]1CNC(=O)c2cc-3[nH]c21 | 10.30 | 20 nM | 10.15 | 7 µM (≈ 2.43 µg/mL) | 

The remaining compounds from weak to strong by pIC50 [1], led by results:

pIC50 [1] | IC50 [2] | pIC50 [3] | solubility thermodynamic [4] | Compound | further results
8.70 |  |  |  | CCCNc1nc2c(-c3cc4c([nH]3)CCNC4=O)cccc2nc1C | 
9.00 | 880 nM | 9.00 |  | Cc1nc2cccc3c2nc1NC/C=C/C[C@@H]1CNC(=O)c2cc-3[nH]c21 | 
9.30 | 106 nM | 9.00 | < 5 µM | Cc1nc2cccc3c2nc1NC/C=C/C[C@H]1CNC(=O)c2cc-3[nH]c21 | 
9.40 | 25 nM | 9.30 | < 5 µM | Cc1nc2cccc3c2nc1NC[C@H](C)CC[C@H]1CNC(=O)c2cc-3[nH]c21 | 
9.70 | 14 nM | 9.40 | 23 µM (≈ 8.27 µg/mL) | C/C1=C/C[C@H]2CNC(=O)c3cc([nH]c32)-c2cccc3nc(C)c(nc23)NC1 | fraction unbound at 5 µM [5]: 0.016; Vd [13]: 1.8 L/kg; metabolised at 0.5 h, 1 µM [7]: 17%; half-life [14]: 6.1 h; metabolised at 0.5 h, 1 µM [9]: 42%; Papp at 5 µM [10]: 40 ×10⁻⁶ cm/s; clearance [15]: 15.8 mL/min/kg; bioavailability [11]: 17%
10.15 | 21 nM | 10.22 | < 5 µM | Cc1nc2cccc3c2nc1NC/C=C\C[C@H]1CNC(=O)c2cc-3[nH]c21 | 
